# Measurements reported in ChEMBL document CHEMBL5724801, “EUbOPEN Chemogenomics Library - Multiplex” (2024).
# Where “and” joins values, the source holds several entries; their conditions need not be identical. Equal entries are not always repeated.
# System: Fibroblast
# Test: Multiplex assay against human fibroblast
# Assay type: toxicity, cell-based
# How it was run: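 With compound added, live cells were imaged on a CQ1 microscope at 37°C and 5% CO2; staining with Hoechst33342, BioTracker Green Microtubule Cytoskeleton Dye, MitoTracker Red and Annexin V Alexa Fluor 680 had been done at seeding. The CellPathfinder machine-learning gating scheme split cells into Hoechst high-intensity objects or normal cells, normal cells into healthy, pyknosed or fragmented nuclei, and pyknosed cells into mitotic or apoptotic. The tubulin, mitochondrial-mass and membrane-permeability phenotypes are per cents of healthy-nucleus cells.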
# [1] = 12 h, 1 µM, compound concentration 1 uM
# [2] = 12 h, 10 µM, compound concentration 10 uM
# [3] = 24 h, 1 µM, compound concentration 1 uM
# [4] = 24 h, 10 µM, compound concentration 10 uM
# [5] = 48 h, 1 µM, compound concentration 1 uM
# [6] = 48 h, 10 µM, compound concentration 10 uM
smiles,measurement,setting,value
N[C@](CC1c2ccccc2Oc2ccccc21)(C(=O)O)[C@H]1C[C@@H]1C(=O)O,Population Apoptotic (%),[1],44% and 58%
same,Population Fragmented Nuclei (%),[1],12% and 18%
same,Population Healthy Nuclei (%),[1],73% and 59%
same,Population Hoechst High Intensity Objects (%),[1],4% and 1%
same,Population Membrane Permeable-Phenotype (%),[1],0% and 7%
same,Population Mitochondria Different-Phenotype (%),[1],1%
same,Population Mitotic Cells (%),[1],56% and 41%
same,Population Normal (%),[1],95% and 98%
same,Population Pyknosed Nuclei (%),[1],13% and 21%
same,Population Tubulin-Different-Phenotype (%),[1],27% and 37%
same,Total Cell Count,[1],189 and 113
same,Population Apoptotic (%),[2],50% and 26%
same,Population Fragmented Nuclei (%),[2],13% and 20%
same,Population Healthy Nuclei (%),[2],66% and 59%
same,Population Hoechst High Intensity Objects (%),[2],1% and 7%
same,Population Membrane Permeable-Phenotype (%),[2],2% and 0%
same,Population Mitochondria Different-Phenotype (%),[2],2% and 7%
same,Population Mitotic Cells (%),[2],50% and 73%
same,Population Normal (%),[2],98% and 92%
same,Population Pyknosed Nuclei (%),[2],20%
same,Population Tubulin-Different-Phenotype (%),[2],22% and 33%
same,Total Cell Count,[2],203 and 119
same,Population Apoptotic (%),[3],68% and 33%
same,Population Fragmented Nuclei (%),[3],12% and 27%
same,Population Healthy Nuclei (%),[3],73% and 49%
same,Population Hoechst High Intensity Objects (%),[3],2% and 4%
same,Population Membrane Permeable-Phenotype (%),[3],2% and 6%
same,Population Mitochondria Different-Phenotype (%),[3],2% and 1%
same,Population Mitotic Cells (%),[3],32% and 66%
same,Population Normal (%),[3],97% and 95%
same,Population Pyknosed Nuclei (%),[3],13% and 22%
same,Population Tubulin-Different-Phenotype (%),[3],25% and 44%
same,Total Cell Count,[3],183 and 123
same,Population Apoptotic (%),[4],57% and 35%
same,Population Fragmented Nuclei (%),[4],10% and 18%
same,Population Healthy Nuclei (%),[4],68% and 66%
same,Population Hoechst High Intensity Objects (%),[4],1% and 2%
same,Population Membrane Permeable-Phenotype (%),[4],1%
same,Population Mitochondria Different-Phenotype (%),[4],3% and 4%
same,Population Mitotic Cells (%),[4],42% and 64%
same,Population Normal (%),[4],98% and 97%
same,Population Pyknosed Nuclei (%),[4],20% and 15%
same,Population Tubulin-Different-Phenotype (%),[4],30% and 34%
same,Total Cell Count,[4],193 and 113
same,Population Apoptotic (%),[5],62% and 23%
same,Population Fragmented Nuclei (%),[5],17% and 36%
same,Population Healthy Nuclei (%),[5],68% and 48%
same,Population Hoechst High Intensity Objects (%),[5],2% and 8%
same,Population Membrane Permeable-Phenotype (%),[5],0% and 9%
same,Population Mitochondria Different-Phenotype (%),[5],2% and 5%
same,Population Mitotic Cells (%),[5],37% and 76%
same,Population Normal (%),[5],97% and 91%
same,Population Pyknosed Nuclei (%),[5],14%
same,Population Tubulin-Different-Phenotype (%),[5],26% and 65%
same,Total Cell Count,[5],189 and 125
same,Population Apoptotic (%),[6],45% and 27%
same,Population Fragmented Nuclei (%),[6],14% and 27%
same,Population Healthy Nuclei (%),[6],68% and 63%
same,Population Hoechst High Intensity Objects (%),[6],5% and 3%
same,Population Membrane Permeable-Phenotype (%),[6],1% and 2%
same,Population Mitochondria Different-Phenotype (%),[6],2%
same,Population Mitotic Cells (%),[6],54% and 72%
same,Population Normal (%),[6],94% and 96%
same,Population Pyknosed Nuclei (%),[6],16% and 9%
same,Population Tubulin-Different-Phenotype (%),[6],32% and 28%
same,Total Cell Count,[6],198 and 115
CSc1ccccc1N1CCN(CCCCCC(=O)NC2CCCc3ccccc32)CC1.Cl (stereo not given),Population Apoptotic (%),[1],37% and 50%
same,Population Fragmented Nuclei (%),[1],26% and 32%
same,Population Healthy Nuclei (%),[1],49% and 41%
same,Population Hoechst High Intensity Objects (%),[1],6% and 2%
same,Population Membrane Permeable-Phenotype (%),[1],1% and 9%
same,Population Mitochondria Different-Phenotype (%),[1],15% and 7%
same,Population Mitotic Cells (%),[1],62% and 50%
same,Population Normal (%),[1],93% and 97%
same,Population Pyknosed Nuclei (%),[1],24% and 25%
same,Population Tubulin-Different-Phenotype (%),[1],65% and 74%
same,Total Cell Count,[1],126 and 135
same,Population Apoptotic (%),[2],58% and 66%
same,Population Fragmented Nuclei (%),[2],25% and 34%
same,Population Healthy Nuclei (%),[2],57% and 50%
same,Population Hoechst High Intensity Objects (%),[2],5%
same,Population Membrane Permeable-Phenotype (%),[2],0%
same,Population Mitochondria Different-Phenotype (%),[2],78% and 36%
same,Population Mitotic Cells (%),[2],41% and 33%
same,Population Normal (%),[2],94%
same,Population Pyknosed Nuclei (%),[2],17% and 14%
same,Population Tubulin-Different-Phenotype (%),[2],95% and 92%
same,Total Cell Count,[2],220 and 242
same,Population Apoptotic (%),[3],52% and 37%
same,Population Fragmented Nuclei (%),[3],29% and 33%
same,Population Healthy Nuclei (%),[3],52% and 43%
same,Population Hoechst High Intensity Objects (%),[3],6% and 3%
same,Population Membrane Permeable-Phenotype (%),[3],0% and 3%
same,Population Mitochondria Different-Phenotype (%),[3],21% and 11%
same,Population Mitotic Cells (%),[3],47% and 62%
same,Population Normal (%),[3],93% and 96%
same,Population Pyknosed Nuclei (%),[3],18% and 23%
same,Population Tubulin-Different-Phenotype (%),[3],40% and 64%
same,Total Cell Count,[3],133 and 130
same,Population Apoptotic (%),[4],90% and 66%
same,Population Fragmented Nuclei (%),[4],22% and 33%
same,Population Healthy Nuclei (%),[4],66% and 56%
same,Population Hoechst High Intensity Objects (%),[4],7% and 3%
same,Population Membrane Permeable-Phenotype (%),[4],0%
same,Population Mitochondria Different-Phenotype (%),[4],81% and 51%
same,Population Normal (%),[4],92% and 96%
same,Population Pyknosed Nuclei (%),[4],11% and 9%
same,Population Tubulin-Different-Phenotype (%),[4],98% and 90%
same,Total Cell Count,[4],211 and 258
same,Population Apoptotic (%),[5],61% and 44%
same,Population Fragmented Nuclei (%),[5],26% and 33%
same,Population Healthy Nuclei (%),[5],56% and 45%
same,Population Hoechst High Intensity Objects (%),[5],6% and 1%
same,Population Membrane Permeable-Phenotype (%),[5],2% and 0%
same,Population Mitochondria Different-Phenotype (%),[5],17% and 12%
same,Population Mitotic Cells (%),[5],38% and 56%
same,Population Normal (%),[5],93% and 98%
same,Population Pyknosed Nuclei (%),[5],17% and 20%
same,Population Tubulin-Different-Phenotype (%),[5],69% and 64%
same,Total Cell Count,[5],132 and 124
same,Population Apoptotic (%),[6],91% and 68%
same,Population Fragmented Nuclei (%),[6],25% and 38%
same,Population Healthy Nuclei (%),[6],61% and 53%
same,Population Hoechst High Intensity Objects (%),[6],8% and 4%
same,Population Membrane Permeable-Phenotype (%),[6],0% and 2%
same,Population Mitochondria Different-Phenotype (%),[6],82% and 33%
same,Population Normal (%),[6],91% and 95%
same,Population Pyknosed Nuclei (%),[6],12% and 8%
same,Population Tubulin-Different-Phenotype (%),[6],97% and 83%
same,Total Cell Count,[6],195 and 281
